Measured values reported in article PMC4747818 (Journal of controlled release : official journal of the …, 2016).
Where a SMILES comes first, the peptide text is derived from it. [ ]: non-standard residue; d: D form.

Assays:
[1] = system: M2 macrophages; assay type: cell-based; conditions: 2 h
[2] = system: macrophages; test: M2pep sequence specificity of macrophage toxicity; assay type: cell-based, murine; conditions: peptides partially dimerized in solution; Fig. S3, linkers Fig. S4
[3] = system: M1 macrophages; test: Cell viability during binding study; assay type: cell-based, murine; conditions: 20 min on ice, PI staining; up to 50 µM; Fig. 1B
Summary of the method: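 Bone-marrow cells cultured 7 d in RPMI 1640 with 20% horse serum, 1% antibiotic-antimycotic and 20 ng/mL M-CSF, then activated 2 d with 25 ng/mL IFN-γ plus 100 ng/mL LPS. Cells were plated at 50,000/well and given biotinylated peptide in PBS/1% BSA on ice. After washing they were given streptavidin-FITC for 15 min on ice. Dead cells were scored by PI flow cytometry. Triplicates, three independent experiments.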

Compound | macrophage toxicity [2] | also measured
CC(C)C[C@@H](NC(=O)[C@@H](CCCCN)NC(=O)[C@H](CO)NC(=O)CNC(=O)CNC(=O)CNC(=O)[C@H](Cc1ccc(O)cc1)NC(=O)[C@H](Cc1c[nH]c2ccccc12)NC(=O)[C@H](Cc1c[nH]c2ccccc12)NC(=O)[C@H](CCCCN)NC(=O)[C@@H](NC(=O)CNC(=O)[C@H](Cc1c[nH]c2ccccc12)NC(=O)[C@@H]1CCCN1C(=O)[C@H](CC(=O)O)NC(=O)[C@H](CCC(N)=O)NC(=O)[C@H](CCC(=O)O)NC(=O)[C@@H](N)Cc1ccc(O)cc1)C(C)C)C(=O)N[C@H](C)C(=O)N[C@H](CCCCN)C(=O)N[C@H](CC(C)C)C(=O)N[C@H](C)C(=O)N[C@H](CCCCN)C(=O)N[C@H](CCCCN)C(=O)N[C@H](CC(C)C)C(=O)N[C@H](C)C(=O)N[C@H](CCCCN)C(=O)N[C@H](CC(C)C)C(=O)N[C@H](C)C(=O)N[C@H](CCCCN)C(N)=O [M2pepKLA] (H-YEQDPWGVKWWYGGGS[dK][dL][dA][dK][dL][dA][dK][dK][dL][dA][dK][dL][dA][dK]-NH2) | – | EC50 [1]: 4.29 µM
WEDYQWPVYKGWGGGSKKKC [scrambled M2pepKKKC, reference compound] | toxicity was only observed in the M2pepKKKC-treated samples | –
YEQDPWGVKWWYGGGSKKKBiotin [M2pepBiotin] | – | toxicity to M1 macrophages during binding study [3]: no toxicity to either cell type
YEQDPWGVKWWYGGGSKKKC [M2pepKKKC] | toxicity was only observed in the M2pepKKKC-treated samples | –
